Rows were chosen to be rich in hits. Some 2.2% of all compounds tested hit in one or more screens of this group.
PERK inhibitor: inhibitors of human PERK kinase | Q9NZJ5 | AID 1416 | 220,000 compounds, 0.17% hits | inhibition, % at 5.6 µM | CHO PERK-DD fusion, SEAP luminescence translation reporter;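 active means inhibition above the mean inhibition of all tested compounds plus 3 SD, set separately per screening campaign, cut at about 2.9% in these data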;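 further: PERK kinase domain activated by AP20187 dimerizer at 100 nM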
Runt-SMMHC FRET: Runt domain-CBFb-SMMHC interaction inhibition | Q01196+Q13951 | Cerulean-Runt/Venus-CBFb-SMMHC FRET ratio 530/480, 1 h | inhibition, % at 20 µM | 220,000 compounds, 0.74% hits;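 active means mean inhibition across duplicate retests at 20 µM reaching about 50%, limit read from the data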;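 further: inhibitors lower the FRET ratio by blocking Runt binding to CBFb-SMMHC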
Target sequence (Q01196 whole entry, looked up, the tested form may be a part): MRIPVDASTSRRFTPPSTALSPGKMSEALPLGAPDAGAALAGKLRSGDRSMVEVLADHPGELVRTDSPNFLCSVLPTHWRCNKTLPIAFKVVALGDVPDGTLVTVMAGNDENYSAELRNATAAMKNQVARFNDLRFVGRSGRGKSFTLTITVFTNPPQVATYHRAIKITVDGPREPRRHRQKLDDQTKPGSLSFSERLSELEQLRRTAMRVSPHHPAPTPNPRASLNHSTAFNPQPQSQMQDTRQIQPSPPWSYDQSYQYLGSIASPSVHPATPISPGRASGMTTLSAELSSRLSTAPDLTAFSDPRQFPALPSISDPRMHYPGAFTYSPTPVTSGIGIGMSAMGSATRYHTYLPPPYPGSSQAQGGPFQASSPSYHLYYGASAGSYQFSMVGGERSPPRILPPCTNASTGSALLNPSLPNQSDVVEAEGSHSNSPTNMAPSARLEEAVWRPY
Target sequence (Q13951 whole entry, looked up, the tested form may be a part): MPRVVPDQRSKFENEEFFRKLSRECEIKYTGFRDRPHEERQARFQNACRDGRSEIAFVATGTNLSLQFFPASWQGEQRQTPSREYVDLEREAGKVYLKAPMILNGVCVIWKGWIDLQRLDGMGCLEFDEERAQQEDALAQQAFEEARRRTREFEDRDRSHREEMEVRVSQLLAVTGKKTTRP
RanGTP-Impb inh: inhibitors of RanGTP-importin-beta interaction, primary screen, biochemical, FRET, CFP-Ran, YFP-importin-beta, homogeneous. cell-free CFP-Ran/YFP-importin-beta FRET ratio. 300,000 compounds, 1.1% hits. inhibition, % (test concentration not listed);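 active means more than half of the replicate wells show a fall in the fluorescence ratio signal beyond about 16%, limit read from the data, passing the limit was not always enough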
Runt-CBFb FRET: blocks binding of human RUNX1 Runt domain to CBFb. Q01196+Q13951. AID 1496. 220,000 compounds, 0.46% hits. Cerulean-Runt/Venus-CBFb FRET ratio 530/480, 1 h. inhibition, % at 20 µM;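 active means inhibition over about 50% at 20 µM in the single-dose screen, limit read from the data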
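System: Cerulean-labeled Runt domain protein | Quantity: 100 nM of each labeled protein | Schedule: 1 h compound exposure, room temperature | Detection: Fluorescence energy transfer, 422 nm excitation, 530/480 nm emission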
eIF4E-4G inh: eIF4E/eIF4G interaction inhibition in translation initiation | P63073+Q04637 | TR-FRET eIF4E-eIF4GI(517-606) binding, 2 h | inhibition, % at 21.7 µM | 220,000 compounds, 0.37% hits | AID 782;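 active means inhibition above about 30%, limit read from the data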
Hck-Nef inh: inhibitors of human Hck kinase activated by Nef; P08631; Recombinant Hck-YEEI plus Nef, Z-Lyte FRET kinase assay; inhibition, % at 20 µM; 220,000 compounds, 0.68% hits;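 active means Hck-Nef kinase inhibition above about 50%, limit read from the data; inactive means inhibition below that limit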
Hck Nef conf: confirmation of Hck-Nef kinase inhibitors | 1,300 compounds, 28% hits | shares compounds with Hck-Nef inh | AID 463188 | Recombinant Hck-YEEI:Nef, Z-Lyte FRET kinase assay | calls only at 10 µM;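 active means average inhibition of at least 50%, with Z-scores no higher than 3 in both the phospho-tyrosine peptide and fluorescence counterscreens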
Numbers stand for hits; 0 = inactive; ? = inconclusive; - = no result given; + = active, no number.

SMILES | PERK inhibitor | Runt-SMMHC FRET | RanGTP-Impb inh | Runt-CBFb FRET | eIF4E-4G inh | Hck-Nef inh | Hck Nef conf
CC1(C)Cc2c(C#N)c(N3CCN(C(=O)c4ccco4)CC3)nc(-c3ccco3)c2CS1 | 0 | 0 | 0 | 0 | 0 | 0 | -
CC1=C(C(=O)OC(C)C)C(c2ccc(N(C)C)cc2)C2=C(CC(C)(C)CC2=O)N1 (stereo not drawn) | 0 | 0 | 0 | 0 | 0 | 0 | -
COc1ccc(/C=N/Nc2nc(-c3ccc(C)cc3)c(NC(C)=O)s2)cc1OC | 0 | 0 | 0 | 0 | 0 | 99.3 | +
O=C1ON=C(c2ccccc2)/C1=C\c1ccco1 | 0 | 0 | 0 | 0 | 0 | 54 | 0
Cc1cccc(NC(=O)CSc2nc(COc3ccccc3)nc3ccccc23)c1C | 0 | 0 | 0 | 0 | 0 | 60.5 | 0
CCCCNC(=O)/C=C1\Sc2ccccc2NC1=O | 0 | 0 | 32 | 0 | 0 | 0 | -
CCCc1cc(=O)oc2cc(OCC(=O)N(C)C)c(Cl)cc12 | 0 | 0 | 0 | 0 | 0 | 0 | -
COc1ccc(CCNC(=O)c2cnc3ccccn3c2=O)cc1 | 0 | 0 | 0 | 0 | 0 | 0 | -
Cc1cc(C=C2C(=O)c3ccccc3C2=O)c(C)n1-c1cccc(C(=O)O)c1 | 0 | 0 | 0 | 0 | 0 | 74 | +
COc1ccc(S(=O)(=O)N2CCCN(Cc3cccc(F)c3)CC2)cc1 | 0 | 0 | 0 | 0 | 0 | 0 | -
CC1(C)CC(=O)C/C(=N/Nc2nc3ccccc3s2)C1 | 0 | 0 | 0 | 0 | 0 | 0 | -
COc1ccc(N=Cc2c[nH][nH]c2=O)cc1 | 0 | 0 | 0 | 0 | 0 | 0 | -
CCc1ccc(C(=O)/C=C2\Sc3ccccc3NC2=O)cc1 | 0 | 0 | 0 | 0 | 0 | 0 | -
CCc1nc(C)cn1S(=O)(=O)c1cc(Cl)c(OC)cc1Cl | 0 | 0 | 0 | 0 | 0 | 0 | -
Cc1cc(/C=C2\SC(=Nc3ccccc3)NC2=O)c(C)n1-c1ccc(S(N)(=O)=O)cc1 | 0 | 0 | 20.8 | 0 | 0 | 58.8 | 0
COc1ccc(C(=O)Nc2cccc(-c3cc4ccccc4oc3=O)c2)cc1[N+](=O)[O-] | 0 | 0 | - | 0 | 0 | 96 | +
COc1ccccc1NS(=O)(=O)c1cccc(-n2c(O)c(C=Nc3ccccc3C(=O)O)c3ccccc3c2=O)c1 | 0 | 0 | 0 | 0 | 0 | 62.4 | 0
O=[N+]([O-])c1cc(Cc2ccccc2)cc(C=Nc2ccc(N3CCOCC3)cc2)c1O | 0 | 0 | 0 | 0 | 0 | 0 | -
Nc1c(C(=O)NCCN2CCOCC2)c2nc3ccccc3nc2n1-c1ccc2c(c1)OCO2 | 0 | 0 | 0 | 0 | 0 | 0 | -
O=C(CNC(=O)c1ccc(Br)o1)OCC(=O)c1cccc([N+](=O)[O-])c1 | 0 | 0 | 0 | 0 | 0 | 0 | -
Cc1ccc(C(=O)NCCSC(C)(C)C)cc1 | 0 | 0 | ? | 0 | 0 | 0 | -
CCOc1ccc(C2C3=C(CC(C)(C)CC3=O)N(CC(=O)O)C3=C2C(=O)CC(C)(C)C3)cc1OCC | - | - | 0 | - | - | - | -
Cc1ccc(/C=C2/C(=O)ON=C2c2ccccc2)o1 | 0 | 0 | 0 | 0 | 0 | 0 | -
O=C(CCNC(=O)C1CCN(S(=O)(=O)c2ccc(F)cc2)CC1)NC1CC1 | - | - | 0 | - | - | - | -
c1ccc(-c2cc(-c3nnc4n3N=C(c3ccc5ccccc5c3)CS4)[nH]n2)cc1 | 0 | 0 | 0 | 0 | 0 | 54 | +
SMILES | PERK inhibitor | Runt-SMMHC FRET | RanGTP-Impb inh | Runt-CBFb FRET | eIF4E-4G inh | Hck-Nef inh | Hck Nef conf
COC(=O)c1sc(N)c(C(=O)OC)c1COC(=O)[C@@H](NS(=O)(=O)c1cccc(Cl)c1)C(C)C | 0 | 0 | 0 | 0 | 0 | 79.3 | +
COc1ccc(OC)c(S(=O)(=O)N2CCN(c3ncccn3)CC2)c1 | - | - | 0 | - | - | - | -
COc1ccc(C(=O)Nc2ccc(O)c3c(=O)cc(-c4cccc(Cl)c4)oc23)cc1 | - | 0 | 0 | 0 | 0 | 82.8 | 0
CC(=O)N1CCN(c2nc(-c3ccco3)c3c(c2C#N)CC(C)(C)SC3)CC1 | 0 | 0 | 16 | 0 | 0 | 0 | -
COc1ccc(N2C3=C(CC4=C2CC(C)(C)CC4=O)C(=O)CC(C)(C)C3)cc1 | 0 | 0 | 0 | 0 | 0 | 0 | -
COC(=O)C1(Cc2ccccc2)NC(c2ccc(F)cc2)C2C(=O)N(C)C(=O)C21 (stereo not drawn) | 0 | 0 | 0 | 0 | 0 | 0 | -
CCC(=O)OC1(C)C(=O)C=C2C=C(c3ccsc3)OC=C2C1=O (stereo not drawn) | - | 0 | 0 | 0 | 0 | 65 | +
CC(=O)n1cc([C@H]2C=C(C(=O)NCc3ccccc3)O[C@@H](OCc3ccc(CO)cc3)C2)c2ccccc21 | 0 | 0 | 0 | 0 | 0 | 53.4 | +
Cc1cccc(Cn2cc3c(=O)n(Cc4cccc(F)c4)nc-3c3ccccc32)c1 | - | - | 0 | - | - | - | -
CCOc1cc(/C=N\Nc2nc(-c3ccc(C)cc3)c(NC(C)=O)s2)ccc1O | 0 | 0 | 0 | 0 | 0 | 97.3 | +
CCC(C)[C@@H]1NC(=O)N(CCCN2CCCC2=O)C1=O (stereo partly drawn) | - | - | 0 | - | - | - | -
COc1ccc(Nc2n[nH]c(N)c2C(N)=O)cc1 | 0 | 0 | 0 | 0 | 0 | 65 | 0
Cc1cc(SCC(=O)Nc2cccc(S(N)(=O)=O)c2)c(C)cc1Br | 0 | 0 | 0 | 0 | 0 | 0 | -
COc1cc(OC)cc(C(=O)OCCNC(=O)Cn2cnc3c2c(=O)n(C)c(=O)n3C)c1 | 0 | 0 | 0 | 0 | 0 | 0 | -
Cc1c(NC(=S)N/N=C/c2ccc(N(C)C)cc2)c(=O)n(-c2ccccc2)n1C | 0 | 62.5 | 0 | 0 | 0 | 0 | -
Cc1ccc(CN2C(=O)N/C(=C\c3ccc(-c4ccc(C(=O)O)cc4C)o3)C2=O)cc1 | 0 | 84.0 | - | 110.3 | 0 | 60.1 | 0
O=c1cc(-c2ccc(O)c(O)c2)oc2c(C3O[C@H](CO)[C@@H](O)[C@H](O)[C@H]3O)c(O)cc(O)c12 (stereo partly drawn) | 0 | 0 | 0 | 0 | 0 | 0 | -
O=C(O)c1ccc(CN2C(=O)c3ccc(C(=O)O)cc3C2=O)cc1 | - | - | 0 | - | - | - | -
CCCc1cc(-c2[nH]ncc2-c2ccc3c(c2)OCCCO3)c(O)cc1O | 0 | 0 | 0 | 0 | 0 | 73.9 | +
Cc1ccc(Cn2c(=N)c(C(=O)NC3CCCCC3)cc3c(=O)n4ccccc4nc32)cc1 | - | - | 161.1 | - | - | - | -
COc1cccc(CN(C(=O)c2cccs2)C2CCS(=O)(=O)C2)c1 (stereo not drawn) | - | - | 0 | - | - | - | -
Cc1nn(C)cc1NC(=O)c1cc2nc(-c3ccco3)cc(C(F)(F)F)n2n1 | 0 | 0 | 0 | 0 | 0 | 0 | -
O=C(COc1ccc2c(-c3ccccc3)cc(=O)oc2c1)Nc1ccc(CCO)cc1 | - | - | 0 | - | - | - | -
Cn1c(N/N=C2\CCCc3ccccc32)nc2c1c(=O)n(Cc1ccc(F)cc1)c(=O)n2C | 0 | 0 | 0 | 0 | 0 | 56.3 | 0
Cc1ccc2nc(NCCC(=O)O)nc(-c3ccccc3)c2c1 | 0 | 89.6 | 0 | 0 | 0 | 0 | -

Compound activity deposited in PubChem by several laboratories.
